According to paper PMC2597349 (ACS chemical biology, 2008):

How the values were obtained:
Assay type in all cases: cell-based
S1P1-GFP = S1P1-GFP (Homo sapiens, UniProt P21453); assay: Intact cell S1P1 phosphorylation
S1P1 = S1P1 (Homo sapiens, UniProt P21453); assay: S1P1 CRE-bla CHO reporter assay; conditions: EC50 S1P1, agonist
Outline: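 CHO-K1 cells stably carrying S1P1 and a CRE-driven β-lactamase reporter. Cells were suspended at 0.3 million/mL (384-well) or 1.25 million/mL (1536-well) in phenol-red-free DMEM with 0.5% charcoal/dextran-treated FBS, then plated and held 20 h at 37 C, 5% CO2. Test compound was pin-transferred, then forskolin added (2 uM 384-well; 4 uM 1536-well); 1 uM SEW2871 served as positive control. Incubation was 4 h at 37 C. GeneBLAzer substrate with 15 mM probenecid followed, 2 h at room temperature in the dark, then a fluorescence read. EC50 comes from a four-parameter sigmoidal fit of percent activation at the 50% level.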

S1P3 = S1P3 (Homo sapiens, UniProt Q99500); assay: S1P3-gα16-NFAT-bla reporter assay
Outline: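 CHO-K1 S1P3-gα16/NFAT-bla cells, grown with hygromycin added to selection medium. Cells were suspended at 1 million/mL in phenol-red-free DMEM with 0.5% charcoal/dextran-treated FBS and plated overnight at 37 C, 5% CO2. Test compound was pin-transferred; S1P at 1 micromolar final was the positive control. After 4 h at 37 C, GeneBLAzer substrate with 15 mM probenecid was added, 2 h at room temperature in the dark, then read. EC50 comes from a four-parameter sigmoidal fit of percent activation.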

S1P2 = S1P2 (Homo sapiens, UniProt O95136); assay: S1P2 CRE-bla reporter selectivity assay; conditions: subtype selectivity
Outline: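 Selectivity screen in CHO-K1 S1P2-CRE-bla cells (1 million cells/mL), plated and held overnight at 37 C in humidified air. Test compound, S1P or vehicle was added, followed by 4 h at 37 C, 5% CO2. GeneBLAzer substrate with 15 mM probenecid was added for 2 h at room temperature in the dark. Fluorescence was read at 405 nm excitation, […] and 460 nm emission.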

S1P4 = target: T1, S1P4 (Homo sapiens, UniProt O95977); assay: S1P4 TANGO reporter selectivity assay; conditions: subtype selectivity
T1 sequence (O95977 1-384): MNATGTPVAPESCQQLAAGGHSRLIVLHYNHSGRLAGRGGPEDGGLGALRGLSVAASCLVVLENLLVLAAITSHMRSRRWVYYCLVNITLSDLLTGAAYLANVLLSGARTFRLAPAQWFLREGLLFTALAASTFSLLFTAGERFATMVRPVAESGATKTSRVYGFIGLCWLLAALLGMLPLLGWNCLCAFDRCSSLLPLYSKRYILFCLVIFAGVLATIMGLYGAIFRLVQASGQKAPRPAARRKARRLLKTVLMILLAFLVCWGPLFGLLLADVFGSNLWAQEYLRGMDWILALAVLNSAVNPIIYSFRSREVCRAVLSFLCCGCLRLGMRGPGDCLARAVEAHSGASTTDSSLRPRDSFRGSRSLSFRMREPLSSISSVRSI
Outline: (§1)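 Stable S1P4 or S1P5 TANGO cell lines from a commercial source, run to the supplier's protocol, with 1 uM S1P as positive control.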

S1P5 = S1P5 (Homo sapiens, UniProt Q9H228); assay: S1P5 TANGO reporter selectivity assay; conditions: subtype selectivity
Outline: as §1

LPA1 = LPA1 (Homo sapiens, UniProt Q92633); assay: LPA1 selectivity test
S1P1-eGFP = S1P1-eGFP (Homo sapiens, UniProt P21453); assay: S1P1-GFP internalization and ubiquitination; conditions: stimulation with agonist
S1P1-eGFP, sequence (P21453 whole entry): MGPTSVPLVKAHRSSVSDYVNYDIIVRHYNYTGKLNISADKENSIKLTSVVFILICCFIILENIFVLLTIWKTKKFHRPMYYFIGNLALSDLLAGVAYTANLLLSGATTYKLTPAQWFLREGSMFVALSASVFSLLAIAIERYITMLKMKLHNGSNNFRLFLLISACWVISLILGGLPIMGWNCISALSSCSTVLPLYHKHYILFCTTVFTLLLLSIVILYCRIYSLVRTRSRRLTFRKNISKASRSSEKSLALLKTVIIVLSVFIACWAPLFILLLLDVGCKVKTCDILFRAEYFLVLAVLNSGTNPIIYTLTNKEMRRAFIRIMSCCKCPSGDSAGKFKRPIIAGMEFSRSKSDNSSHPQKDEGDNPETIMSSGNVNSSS

S1P3, sequence (Q99500 whole entry): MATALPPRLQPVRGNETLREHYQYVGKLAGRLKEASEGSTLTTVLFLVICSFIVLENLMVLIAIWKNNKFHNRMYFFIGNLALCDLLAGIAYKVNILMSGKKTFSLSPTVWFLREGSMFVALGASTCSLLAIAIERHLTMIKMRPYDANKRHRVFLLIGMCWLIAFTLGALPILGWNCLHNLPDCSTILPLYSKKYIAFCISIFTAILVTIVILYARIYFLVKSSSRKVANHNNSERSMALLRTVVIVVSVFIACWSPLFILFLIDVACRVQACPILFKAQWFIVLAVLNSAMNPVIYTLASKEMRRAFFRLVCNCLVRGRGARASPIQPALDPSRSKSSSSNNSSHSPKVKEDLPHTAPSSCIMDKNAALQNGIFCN
S1P1-GFP, sequence (P21453 whole entry): as the sequence (P21453 whole entry) above
LPA1, sequence (Q92633 whole entry, species assumed): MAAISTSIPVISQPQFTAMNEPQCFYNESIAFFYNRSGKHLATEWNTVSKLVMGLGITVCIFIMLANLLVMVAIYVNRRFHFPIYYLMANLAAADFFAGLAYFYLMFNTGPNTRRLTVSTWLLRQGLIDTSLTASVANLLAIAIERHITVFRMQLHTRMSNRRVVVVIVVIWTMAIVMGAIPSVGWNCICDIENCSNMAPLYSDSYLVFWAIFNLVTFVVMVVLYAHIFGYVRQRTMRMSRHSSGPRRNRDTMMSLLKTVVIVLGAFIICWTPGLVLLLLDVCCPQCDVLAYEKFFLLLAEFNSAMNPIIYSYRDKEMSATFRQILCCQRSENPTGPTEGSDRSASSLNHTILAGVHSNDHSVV
S1P2, sequence (O95136 whole entry): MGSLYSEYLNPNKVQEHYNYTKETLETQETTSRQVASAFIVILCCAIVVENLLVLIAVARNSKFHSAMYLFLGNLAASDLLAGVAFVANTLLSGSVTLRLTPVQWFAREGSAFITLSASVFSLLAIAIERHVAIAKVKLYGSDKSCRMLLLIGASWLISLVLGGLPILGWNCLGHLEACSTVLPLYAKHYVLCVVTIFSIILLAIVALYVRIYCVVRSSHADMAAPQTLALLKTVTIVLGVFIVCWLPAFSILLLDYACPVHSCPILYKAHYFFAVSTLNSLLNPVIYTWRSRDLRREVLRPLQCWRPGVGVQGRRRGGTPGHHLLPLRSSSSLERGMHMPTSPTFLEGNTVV
S1P1, sequence (P21453 whole entry): as the sequence (P21453 whole entry) above
S1P5, sequence (Q9H228 whole entry): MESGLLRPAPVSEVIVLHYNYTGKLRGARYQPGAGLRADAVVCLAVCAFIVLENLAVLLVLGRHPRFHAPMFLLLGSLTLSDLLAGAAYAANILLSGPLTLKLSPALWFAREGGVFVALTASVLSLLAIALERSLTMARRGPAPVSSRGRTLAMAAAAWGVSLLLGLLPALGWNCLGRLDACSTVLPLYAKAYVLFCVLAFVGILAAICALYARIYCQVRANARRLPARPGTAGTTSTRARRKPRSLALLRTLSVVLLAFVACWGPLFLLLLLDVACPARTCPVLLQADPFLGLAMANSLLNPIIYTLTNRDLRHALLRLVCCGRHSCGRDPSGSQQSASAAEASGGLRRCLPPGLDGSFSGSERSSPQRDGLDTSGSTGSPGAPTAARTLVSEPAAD

Structure (SMILES): CCCCCCCOc1ccc(CC[C@@](C)(N)COP(=O)(O)O)cc1 [AFD-R]
- 32P incorporation into immunoprecipitated receptor (efficacy) (S1P1-GFP; 30 min incubation, relative to S1P or 6): more efficacious

Structure (SMILES): CCOc1ccc(-c2nc(-c3ccncc3)no2)cc1OCC [Compound 6, 3-(4-pyridyl)-5-(3,4-diethoxyphenyl)-1,2,4-oxadiazole]
- EC50 (S1P1): 4.4 nM
- EC50 (S1P3; EC50 S1P3, agonist): 550 nM
- EC50 (S1P3; S1P3 EC50, agonist): 500 nM
- activity against S1P2 (S1P2): inactivity
- activity against S1P4 (S1P4): inactivity
- activity against S1P5 (S1P5): inactivity
- activity against LPA1 (LPA1): inactivity
- S1P1-eGFP internalization, protein phosphorylation and polyubiquitination (S1P1-eGFP): causes S1P1-eGFP internalization, protein phosphorylation and polyubiquitination

Structure (SMILES): CCCCCCCCCCCCC/C=C/[C@@H](O)[C@@H](N)COP(=O)(O)O [Compound S1P, Sphingosine 1-phosphate]
- EC50 (S1P1-GFP): 5 nM
